Test results: ChEMBL document CHEMBL1139405, “N-Propynyl analogs of beta-phenylethylidenehydrazines: synthesis and evaluation of effects on glycine, GABA, and monoamine oxidase” (Bioorg Med Chem, 2008)
The source made the active and inactive calls. The calls are words filed in the database; no cut-off is given here.

Columns and labels:
[1] = target: 4-aminobutyrate aminotransferase, mitochondrial (Homo sapiens) (UniProt P80404); assay: Inhibition of GABA-transaminase at 10 uM
Procedure, shortened: (§1)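 In vitro screen: GABASE incubated with compound in incubation buffer, with GABA-T activity read by a modified colorimetric method.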

[2] = target: 4-aminobutyrate aminotransferase, mitochondrial (Homo sapiens) (UniProt P80404); assay: Inhibition of GABA-transaminase at 100 uM; procedure, shortened: as §1
Rattus norvegicus [3] = assay: Ex vivo increase in brain glycine level in Sprague-Dawley rat whole brain at 38.5 mg/kg, ip after 3 hrs relative to control; format: functional; parameters: dose 38.5 mg/kg
Procedure, shortened: (§2)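 Male rats (~300 g) dosed i.p. in corn oil vehicle, killed by decapitation 3, 6 or 12 h later. Whole brains were flash-frozen, homogenized in 5 volumes ice-cold water, extracted with ice-cold methanol and centrifuged. Amino acids were derivatized with OPA/isobutyryl-L-cysteine and measured by HPLC-fluorescence on a C18 column at 30 °C. Values are % of vehicle control, N = 3–5 per group.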

Rattus norvegicus [4] = assay: Ex vivo increase in brain glycine level in Sprague-Dawley rat whole brain at 38.5 mg/kg, ip after 6 hrs relative to control; format: functional; conditions: route intraperitoneal; procedure, shortened: as §2
[5] = target: T1, Amine oxidase [flavin-containing] A (Rattus norvegicus, UniProt P21396); assay: Inhibition of rat brain monoamine oxidase A
T1 sequence (P21396 whole entry): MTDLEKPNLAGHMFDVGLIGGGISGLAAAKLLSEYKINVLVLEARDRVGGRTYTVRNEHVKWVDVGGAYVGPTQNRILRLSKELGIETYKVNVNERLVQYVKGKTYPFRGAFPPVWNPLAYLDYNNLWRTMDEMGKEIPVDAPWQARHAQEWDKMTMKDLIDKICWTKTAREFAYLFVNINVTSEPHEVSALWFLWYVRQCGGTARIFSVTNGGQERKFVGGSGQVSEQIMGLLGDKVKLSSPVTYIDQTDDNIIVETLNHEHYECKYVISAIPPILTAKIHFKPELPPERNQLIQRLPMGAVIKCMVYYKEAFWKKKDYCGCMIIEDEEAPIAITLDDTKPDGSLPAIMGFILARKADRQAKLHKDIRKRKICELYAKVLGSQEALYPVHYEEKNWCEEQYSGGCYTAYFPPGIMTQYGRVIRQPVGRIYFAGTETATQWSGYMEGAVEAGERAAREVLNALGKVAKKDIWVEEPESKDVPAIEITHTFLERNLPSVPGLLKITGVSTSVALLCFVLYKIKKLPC

Rattus norvegicus [6] = assay: Ex vivo inhibition of monoamine oxidase B in Sprague-Dawley rat whole brain at 30 mg/kg, ip; format: functional; parameters: dose 30 mg/kg
Procedure, shortened: (§3)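 Male Sprague–Dawley rats (~300 g) dosed i.p. in corn oil, killed at 3, 6 or 12 h; whole-brain water homogenate diluted in 0.2 M potassium phosphate pH 7.4. Activity as % of vehicle control; N = 3–6 per group.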

Rattus norvegicus [7] = assay: Ex vivo inhibition of monoamine oxidase A in Sprague-Dawley rat whole brain at 30 mg/kg, ip; format: functional; parameters: dose 30 mg/kg; procedure, shortened: as §3
Rattus norvegicus [8] = assay: Ex vivo inhibition of GABA-transaminase in Sprague-Dawley rat whole brain at 30 mg/kg, ip after 6 hrs relative to control; format: functional; conditions: route intraperitoneal
Procedure, shortened: (§4)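 Male Sprague–Dawley rats (~300 g) dosed i.p. in corn oil, killed 3, 6 or 12 h later; whole-brain homogenate (5 volumes ice-cold water). GABA-T measured radiochemically: homogenate incubated with radiolabeled GABA in buffer containing pyridoxal phosphate, products isolated with tri-n-octylamine liquid anion exchanger, scintillation counting. Activity as % of vehicle control; N = 4–5 per group.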

Rattus norvegicus [9] = assay: Ex vivo inhibition of GABA-transaminase in Sprague-Dawley rat whole brain at 30 mg/kg, ip after 3 hrs relative to control; format: functional; conditions: route intraperitoneal; procedure, shortened: as §4
Rattus norvegicus [10] = assay: Ex vivo inhibition of GABA-transaminase in Sprague-Dawley rat whole brain at 30 mg/kg, ip after 12 hrs relative to control; format: functional; conditions: route intraperitoneal; procedure, shortened: as §4
Rattus norvegicus [11] = assay: Ex vivo increase in brain GABA level in Sprague-Dawley rat whole brain at 30 mg/kg, ip after 3 hrs relative to control; format: functional; conditions: route intraperitoneal
Procedure, shortened: (§5)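 Male Sprague–Dawley rats (~300 g) given drug i.p. in corn oil vehicle, killed by decapitation at 3, 6 or 12 h; brains flash-frozen, homogenized in 5 volumes ice-cold water. Homogenate deproteinized in ice-cold methanol, centrifuged, OPA/isobutyryl-L-cysteine derivatized; HPLC with fluorescence detection, C18 column at 30 °C. Expressed as % of vehicle control; N = 3–5 per group.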

Rattus norvegicus [12] = assay: Ex vivo increase in brain alanine level in Sprague-Dawley rat whole brain at 30 mg/kg, ip after 3 hrs relative to control; format: functional; conditions: route intraperitoneal; procedure, shortened: as §5

4-aminobutyrate aminotransferase, mitochondrial (Homo sapiens), sequence (P80404 whole entry): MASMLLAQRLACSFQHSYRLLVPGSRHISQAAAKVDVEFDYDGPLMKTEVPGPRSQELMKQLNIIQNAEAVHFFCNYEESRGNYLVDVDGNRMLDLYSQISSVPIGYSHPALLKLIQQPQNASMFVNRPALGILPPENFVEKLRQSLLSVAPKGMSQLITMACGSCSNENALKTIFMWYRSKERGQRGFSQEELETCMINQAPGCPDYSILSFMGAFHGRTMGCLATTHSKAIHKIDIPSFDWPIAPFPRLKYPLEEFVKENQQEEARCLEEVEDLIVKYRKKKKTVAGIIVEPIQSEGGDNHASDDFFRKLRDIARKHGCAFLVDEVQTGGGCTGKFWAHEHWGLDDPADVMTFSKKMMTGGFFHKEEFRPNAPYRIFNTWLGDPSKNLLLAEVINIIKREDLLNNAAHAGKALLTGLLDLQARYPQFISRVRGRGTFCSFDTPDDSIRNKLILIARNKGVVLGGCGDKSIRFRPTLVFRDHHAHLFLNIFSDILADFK

SMILES	Activity [1]	Activity [2]	also measured
C#CCN(CC#C)/N=C/Cc1ccccc1Cl	inactive	inactive	
C#CCN(CC#C)/N=C/Cc1ccc(C(F)(F)F)cc1	inactive	inactive	
C#CCN(CC#C)/N=C/Cc1cccc(C)c1	inactive	inactive	
C#CCN(CC#C)/N=C/Cc1cccc(Cl)c1	inactive	inactive	
C#CCN/N=C/Cc1ccc(OC)cc1	inactive	inactive	
C#CCN(CC#C)/N=C/Cc1ccc(C)cc1	inactive	inactive	
C#CCN(CC#C)/N=C/Cc1cccc(OC)c1	inactive	inactive	
C#CCN(CC#C)/N=C/Cc1cccc(F)c1	inactive	inactive	
C#CCN/N=C/Cc1ccc(F)cc1	inactive	inactive	
C#CCN(CC#C)/N=C/Cc1cccc(C(F)(F)F)c1	inactive	inactive	
C#CCN(CC#C)/N=C/Cc1ccc(Cl)cc1	inactive	inactive	
C#CCN(CC#C)/N=C/Cc1ccc(OC)cc1	inactive	inactive	
C#CCN/N=C/Cc1cccc(C(F)(F)F)c1	inactive	inactive	
C#CCN(CC#C)/N=C/Cc1ccccc1OC	inactive	inactive	
NNCCc1ccccc1 [PHENELZINE]			inhibition (INH) [5]: > 95%
C#CCN(CC#C)/N=C/Cc1ccccc1F	inactive	inactive	
N/N=C\Cc1ccccc1			Activity (Rattus norvegicus [6]): inactive; Activity (Rattus norvegicus [7]): inactive; inhibition [1]: 10%; inhibition in vivo at 30 mg/kg (Rattus norvegicus [8]): 66%; inhibition in vivo at 30 mg/kg (Rattus norvegicus [9]): 66%; inhibition in vivo at 30 mg/kg (Rattus norvegicus [10]): 70%; Activity (Rattus norvegicus [11]): 418%; Activity (Rattus norvegicus [12]): 489%
C#CCN(CC#C)/N=C/Cc1ccc(F)cc1	inactive	inactive	
C#CCN(CC#C)/N=C/Cc1ccccc1C(F)(F)F	inactive	inactive	
C#CCN/N=C/Cc1ccc(C(F)(F)F)cc1	inactive	inactive	

Second part, led by results:

Activity [1]	Activity [2]	SMILES	also measured
inactive	inactive	C#CCN/N=C/Cc1cccc(Cl)c1	
inactive	inactive	C#CCN/N=C/Cc1cccc(F)c1	
inactive	inactive	C#CCN/N=C/Cc1ccccc1Cl	
inactive	inactive	C#CCN/N=C/Cc1cccc(OC)c1	
inactive	inactive	C#CCN/N=C/Cc1ccccc1F	
inactive	inactive	C#CCN(CC#C)/N=C/Cc1ccccc1C	
inactive	inactive	C#CCN/N=C/Cc1ccccc1C(F)(F)F	
inactive	inactive	C#CCN/N=C/Cc1ccccc1	Activity (Rattus norvegicus [3]): Active; Activity (Rattus norvegicus [4]): 216%
inactive	inactive	C#CCN/N=C/Cc1ccc(C)cc1	
inactive	inactive	C#CCN/N=C/Cc1cccc(C)c1	
inactive	inactive	C#CCN/N=C/Cc1ccccc1OC	
inactive	inactive	C#CCN/N=C/Cc1ccc(Cl)cc1	
inactive	inactive	C#CCN/N=C/Cc1ccccc1C	
